In publication PMC8790780 (Chemistry (Weinheim an der Bergstrasse, Germany), 2021):

Tests used:
[1] = target: Hsp90α (Homo sapiens, UniProt P07900); experiment: Fluorescence polarization; assay type: binding; conditions: for binding affinity for Hsp90α (in words): FP assay, SAR discussion
[2] = system: HT29 cells; experiment: Cell viability assay; assay type: cell-based; conditions: Homo sapiens, HT-29, 72 h, read-out: HT29 [IC50 in μM]
[3] = system: NCI-H1299 cells; experiment: Cell viability assay; assay type: cell-based; conditions: Homo sapiens, NCI-H1299, 72 h, read-out: NCI—H1299 [IC50 in μM]
[4] = system: Hsp90 client proteins in HT-29 cell line; experiment: Western blot analysis of client proteins in HT-29 cell lysates; assay type: cell-based, human; conditions: HT-29, 24 h, 5-50 μM
Method in brief: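 HT29 cells grown in RPMI with 10% FBS and 1% Pen-Strep. At ~70% confluence they were treated for 24 h with test compound (5, 10, 20, 30, 40, 50 μM) or GDA 500 nM. Cells were lysed in RIPA with protease/phosphatase inhibitors and spun 12,000g for 25 min at 4°C. BCA-normalized protein was run on 10% SDS-PAGE, transferred to PVDF, and detected with specific antibodies, HRP secondary and chemiluminescence.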

[5] = target: Hsp90β (Homo sapiens, UniProt P08238); experiment: Fluorescence polarization; assay type: binding; conditions: for Selectivity: Hsp90β versus Hsp90α, from FP IC50 values; for binding affinity for Hsp90β (in words): FP assay, SAR discussion
Hsp90β, sequence (P08238 whole entry): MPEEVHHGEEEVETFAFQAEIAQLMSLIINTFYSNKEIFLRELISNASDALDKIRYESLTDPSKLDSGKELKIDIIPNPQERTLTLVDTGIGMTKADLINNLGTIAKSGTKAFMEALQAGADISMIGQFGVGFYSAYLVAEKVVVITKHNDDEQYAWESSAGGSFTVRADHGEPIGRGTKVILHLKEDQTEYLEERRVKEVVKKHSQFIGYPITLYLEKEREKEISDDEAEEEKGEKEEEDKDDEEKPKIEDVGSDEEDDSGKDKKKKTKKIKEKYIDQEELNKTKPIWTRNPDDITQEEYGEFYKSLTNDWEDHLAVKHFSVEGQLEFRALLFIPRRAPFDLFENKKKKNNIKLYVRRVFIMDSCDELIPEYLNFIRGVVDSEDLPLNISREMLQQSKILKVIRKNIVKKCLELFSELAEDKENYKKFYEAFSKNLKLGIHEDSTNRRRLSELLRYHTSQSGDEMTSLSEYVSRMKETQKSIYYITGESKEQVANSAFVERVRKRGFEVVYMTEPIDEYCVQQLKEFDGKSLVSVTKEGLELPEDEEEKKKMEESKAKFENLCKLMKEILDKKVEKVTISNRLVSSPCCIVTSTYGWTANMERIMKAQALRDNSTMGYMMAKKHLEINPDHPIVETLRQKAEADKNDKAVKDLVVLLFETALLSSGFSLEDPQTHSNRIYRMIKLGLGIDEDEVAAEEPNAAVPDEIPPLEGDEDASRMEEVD

Structure (SMILES)	IC50 [1]	binding affinity for Hsp90α (in words) [1]	IC50 [2]	IC50 [3]	Erk5 total level [4]	Her-2 total level [4]	Hsp70 level [4]	survivin protein expression level (Hsp90α-dependent client) [4]	Akt protein level (Hsp90β-dependent client) ([4]; dose dependent)	CDK4 protein level (Hsp90β-dependent client) ([4]; dose dependent)	IC50 [5]	selectivity for Hsp90β versus Hsp90α [5]	Selectivity [5]	binding affinity for Hsp90β (in words) [5]
CC(C)c1cc(C(=O)N2Cc3ccccc3C2)c(O)c2ccoc12 [Compound 5, (4-Hydroxy-7-isopropylbenzofuran-5-yl)(isoindolin-2-yl) methanone]	> 100 µM	no measurable affinity	18.8 ± 2.6 µM	17.5 ± 0.42 µM	decreased at higher concentrations	decreased at higher concentrations	appear to be induced	remained unaffected until higher concentrations	induced the degradation	induced the degradation	0.27 ± 0.09 µM	~ 370 fold	> 370	–
CC(C)c1cc(C(=O)N2Cc3ccccc3C2)c(O)c2cc[nH]c12 [Compound 18, (4-hydroxy-7-isopropyl-1H-indol-5-yl)(isoindolin-2-yl)methanone]	> 100 µM	–	62 ± 1.42 µM	> 100 µM	–	–	–	–	–	–	> 100 µM	–	–	–
CC(C)c1cc(C(=O)N2Cc3ccccc3C2)c(O)c2cn[nH]c12 [Compound 19, (4-Hydroxy-7-isopropyl-1H-indazol-5-yl)(isoindolin-2-yl) methanone]	> 100 µM	–	> 100 µM	> 100 µM	–	–	–	–	–	–	> 100 µM	–	–	–
CC(C)c1cc(C(=O)N2Cc3ccccc3C2)c(O)c2[nH]nnc12 [Compound 20, (7-Hydroxy-4-isopropyl-1H-benzo[d][1,2,3]triazol-6-yl)(isoindolin-2-yl)methanone]	> 100 µM	–	> 100 µM	75 ± 21.4 µM	–	–	–	–	–	–	> 100 µM	–	–	–
CC(C)c1cc(C(=O)N2Cc3ccccc3C2)c(O)c2nc[nH]c12 [Compound 21, (4-Hydroxy-7-isopropyl-1H-benzo[d]imidazol-5-yl)(isoindolin-2-yl) methanone]	2.22 ± 0.19 µM	–	93.7 ± 2.67 µM	60 ± 10.5 µM	–	–	–	–	–	–	0.45 ± 0.15 µM	–	4.9	–
CC(C)c1cc(C(=O)N2Cc3ccccc3C2)c(O)c2c1CCC2=O [Compound 29a, 7-hydroxy-6-(isoindoline-2-carbonyl)-4-isopropyl-2,3-dihydro-1H-inden-1-one]	> 100 µM	did not exhibit affinity	63.5 ± 1.69 µM	67.6 ± 4.13 µM	–	–	–	–	–	–	> 100 µM	–	–	did not exhibit affinity
CC(C)c1cc(C(=O)N2Cc3ccccc3C2)c(O)c2c1C(=O)CC2 [Compound 29b, 4-Hydroxy-5-(isoindoline-2-carbonyl)-7-isopropyl-2,3-dihydro-1H-inden-1-one]	0.79 ± 0.14 µM	strong affinity	21.7 ± 2.6 µM	10 ± 3.28 µM	–	–	–	–	–	–	0.15 ± 0.04 µM	–	–	strong affinity
CC(C)c1cc(C(=O)N2Cc3ccccc3C2)c(O)c2c1CCC2 [Compound 31, (4-hydroxy-7-isopropyl-2,3-dihydro-1H-inden-5-yl)(isoindolin-2-yl)methanone]	> 100 µM	–	59.33 ± 0.18 µM	58.1 ± 0.34 µM	–	–	–	–	–	–	5.23 ± 0.13 µM	–	> 19.1	poor binding affinity
CC(C)c1cc(C(=O)N2Cc3ccccc3C2)c(O)c2c1CC=C2 [Compound 32a, (4-Hydroxy-7-isopropyl-1H-inden-5-yl)(isoindolin-2-yl)methanone]	> 100 µM	–	51.8 ± 2.18 µM	46.1 ± 1.11 µM	–	–	–	–	–	–	8.29 ± 0.17 µM	–	>12	–
CC(C)c1cc(C(=O)N2Cc3ccccc3C2)c(O)c2c1C=CC2 [Compound 32b, (7-hydroxy-4-isopropyl-1H-inden-6-yl)(isoindolin-2-yl)methanone]	> 100 µM	–	47.4 ± 2.94 µM	41.4 ± 1.2 µM	–	–	–	–	–	–	1.86 ± 0.11 µM	–	> 53	–
CC1Cc2c(O)c(C(=O)N3Cc4ccccc4C3)cc(C(C)C)c2C1=O (stereo not shown) [Compound 40, 4-Hydroxy-5-(isoindoline-2-carbonyl)-7-isopropyl-2-methyl-2,3-di-hydro-1H-inden-1-one]	> 100 µM	–	60.2 ± 0.63 µM	59 ± 1.78 µM	–	–	–	–	–	–	8.83 ± 1.48 µM	–	>11	–
CC(C)c1cc(C(=O)N2Cc3ccccc3C2)c(O)c2c1C(=O)C(C)(C)C2 [Compound 41, 4-hydroxy-5-(isoindoline-2-carbonyl)-7-isopropyl-2,2-dimethyl-2,3-dihydro-1H-inden-1-one]	> 100 µM	–	54.3 ± 1.32 µM	51.31 ± 0.15 µM	–	–	–	–	–	–	> 100 µM	–	–	not tolerated
CC(C)c1cc(C(=O)N2Cc3ccccc3C2)c(O)c2c1C(=O)C(F)C2 (stereo not shown) [Compound 42, 2-fluoro-4-hydroxy-5-(isoindoline-2-carbonyl)-7-isopropyl-2,3-di-hydro-1H-inden-1-one]	2.42 ± 0.07 µM	–	58.3 ± 1.51 µM	20.6 ± 0.28 µM	–	–	–	–	–	–	0.34 ± 0.01 µM	–	7.1	–
CC(C)c1cc(C(=O)N2Cc3ccccc3C2)c(O)c2c1C(=O)C(F)(F)C2 [Compound 43, 2,2-difluoro-4-hydroxy-5-(isoindoline-2-carbonyl)-7-isopropyl-2,3-dihydro-1H-inden-1-one]	> 100 µM	–	> 100 µM	> 100 µM	–	–	–	–	–	–	18.2 ± 1.3 µM	–	>5	poor affinity
CC(C)c1cc(C(=O)N2Cc3ccccc3C2)c(O)c2c1C(=O)C(C(F)(F)F)C2 (stereo not shown) [Compound 44, 4-Hydroxy-5-(isoindoline-2-carbonyl)-7-isopropyl-2-(trifluoromethyl)-2,3-dihydro-1H-inden-1-one]	> 100 µM	–	75.29 ± 0.66 µM	57.8 ± 8.01 µM	–	–	–	–	–	–	19.6 ± 2.2 µM	–	>5	–
CC(C)c1cc(C(=O)N2Cc3ccccc3C2)c(O)c2c1C(=C(F)F)CC2 [Compound 45, (1-(difluoromethylene)-4-hydroxy-7-isopropyl-2,3-dihydro-1H-inden-5-yl)(isoindolin-2-yl)methanone]	> 100 µM	did not display good affinity	–	–	–	–	–	–	–	–	> 100 µM	–	–	did not display good affinity
C=C1Cc2c(O)c(C(=O)N3Cc4ccccc4C3)cc(C(C)C)c2C1=O [Compound 46, 4-hydroxy-5-(isoindoline-2-carbonyl)-7-isopropyl-2-methylene-2,3-dihydro-1H-inden-1-one]	> 100 µM	did not display good affinity	66.5 ± 1.35 µM	68.2 ± 1.2 µM	–	–	–	–	–	–	> 100 µM	–	–	did not display good affinity
CC(C)c1cc(C(=O)N2Cc3ccccc3C2)c(O)c2c1C(=O)C=C2 [Compound 50, 4-hydroxy-5-(isoindoline-2-carbonyl)-7-isopropyl-1H-inden-1-one]	43.1 ± 11.5 µM	–	2.33 ± 0.48 µM	1.53 ± 0.16 µM	–	–	–	–	–	–	6.75 ± 0.01 µM	–	–	–
CC(C)c1cc(C(=O)N2Cc3ccccc3C2)c(O)c2c1C(=NO)CC2 [Compound 51, (4-hydroxy-1-(hydroxyimino)-7-isopropyl-2,3-dihydro-1H-inden-5-yl)(isoindolin-2-yl)methanone]	> 100 µM	–	51.2 ± 2.23 µM	33.7 ± 1.78 µM	–	–	–	–	–	–	> 100 µM	–	–	–
CON=C1CCc2c(O)c(C(=O)N3Cc4ccccc4C3)cc(C(C)C)c21 [Compound 52, (4-hydroxy-7-isopropyl-1-(methoxyimino)-2,3-dihydro-1H-inden-5-yl)(isoindolin-2-yl)methanone]	> 100 µM	–	51.2 ± 2.23 µM	86 ± 7.7 µM	–	–	–	–	–	–	> 100 µM	–	–	–
CC(C)c1cc(C(=O)N2Cc3ccccc3C2)c(O)c2c1CCCC2=O [Compound 59a, 8-hydroxy-7-(isoindoline-2-carbonyl)-5-isopropyl-3,4-dihydronaphthalen-1(2H)-one]	> 100 µM	–	51.2 ± 2.23 µM	83.3 ± 1.31 µM	–	–	–	–	–	–	> 100 µM	–	–	–
CC(C)c1cc(C(=O)N2Cc3ccccc3C2)c(O)c2c1C(=O)CCC2 [Compound 59b, 5-hydroxy-6-(isoindoline-2-carbonyl)-8-isopropyl-3,4-dihydronaphthalen-1(2H)-one]	> 100 µM	–	–	–	–	–	–	–	–	–	> 100 µM	–	–	–
